ChEMBL document CHEMBL1148324 (J Med Chem, 2004)

Experiments:
[1] = biological target: T1, Sulfonylurea receptors; K-ATP channels (Homo sapiens, UniProt O60706+Q09428+Q14654+Q15842); assay: (§1) Evaluated for K-ATP activity in terms of change in membrane potential through guinea pig bladder assay; type: functional, Cavia porcellus; settings: target entry is the homologue from another species
[2] = biological target: T1, Sulfonylurea receptors; K-ATP channels; assay: Evaluated for K-ATP activity in terms of stable twitch response through field-stimulated landrace pig detrusor assay; type: functional, Sus scrofa; settings: target entry is the homologue from another species
[3] = Selectivity expressed as the ratio of pEC50 (SLPD) and pEC50 (FSLPD); type: functional
[4] = biological target: T1, Sulfonylurea receptors; K-ATP channels; assay: Evaluated for K-ATP activity as stable twitch response through field-stimulated landrace pig detrusor assay (FSLPD); type: functional, Sus scrofa; settings: target entry is the homologue from another species
[5] = biological target: T1, Sulfonylurea receptors; K-ATP channels; assay: Evaluated for K-ATP activity as in vitro bladder relaxation in spontaneous Landrace pig detrusor strips (SLPD); type: functional, Sus scrofa; settings: target entry is the homologue from another species
In short: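 Bladder strips taken near the trigonal region of Landrace pig bladder, contracting spontaneously (myogenic, no cholinergic component). Test agents added at increasing concentrations; the read-out is the reduction in area under the contraction curve.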

[6] = biological target: Sulfonylurea receptors; K-ATP channels (UniProt Q14654+O60706+Q09428+Q15842); assay: as §1; type: functional, Cavia porcellus; settings: target entry is the homologue from another species
Sulfonylurea receptors; K-ATP channels (UniProt Q14654+O60706+Q09428+Q15842), sequence (Q14654 whole entry): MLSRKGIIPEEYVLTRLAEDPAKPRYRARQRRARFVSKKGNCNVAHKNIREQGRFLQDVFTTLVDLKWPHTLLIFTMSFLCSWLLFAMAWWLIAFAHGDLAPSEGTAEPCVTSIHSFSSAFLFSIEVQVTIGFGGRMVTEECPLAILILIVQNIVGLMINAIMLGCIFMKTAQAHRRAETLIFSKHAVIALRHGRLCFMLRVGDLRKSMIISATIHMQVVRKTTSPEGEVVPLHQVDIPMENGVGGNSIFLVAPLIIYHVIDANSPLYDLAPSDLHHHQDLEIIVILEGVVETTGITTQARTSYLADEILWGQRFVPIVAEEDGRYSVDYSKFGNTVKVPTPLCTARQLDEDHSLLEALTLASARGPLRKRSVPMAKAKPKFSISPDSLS
Sulfonylurea receptors; K-ATP channels (UniProt Q14654+O60706+Q09428+Q15842), sequence (O60706 whole entry): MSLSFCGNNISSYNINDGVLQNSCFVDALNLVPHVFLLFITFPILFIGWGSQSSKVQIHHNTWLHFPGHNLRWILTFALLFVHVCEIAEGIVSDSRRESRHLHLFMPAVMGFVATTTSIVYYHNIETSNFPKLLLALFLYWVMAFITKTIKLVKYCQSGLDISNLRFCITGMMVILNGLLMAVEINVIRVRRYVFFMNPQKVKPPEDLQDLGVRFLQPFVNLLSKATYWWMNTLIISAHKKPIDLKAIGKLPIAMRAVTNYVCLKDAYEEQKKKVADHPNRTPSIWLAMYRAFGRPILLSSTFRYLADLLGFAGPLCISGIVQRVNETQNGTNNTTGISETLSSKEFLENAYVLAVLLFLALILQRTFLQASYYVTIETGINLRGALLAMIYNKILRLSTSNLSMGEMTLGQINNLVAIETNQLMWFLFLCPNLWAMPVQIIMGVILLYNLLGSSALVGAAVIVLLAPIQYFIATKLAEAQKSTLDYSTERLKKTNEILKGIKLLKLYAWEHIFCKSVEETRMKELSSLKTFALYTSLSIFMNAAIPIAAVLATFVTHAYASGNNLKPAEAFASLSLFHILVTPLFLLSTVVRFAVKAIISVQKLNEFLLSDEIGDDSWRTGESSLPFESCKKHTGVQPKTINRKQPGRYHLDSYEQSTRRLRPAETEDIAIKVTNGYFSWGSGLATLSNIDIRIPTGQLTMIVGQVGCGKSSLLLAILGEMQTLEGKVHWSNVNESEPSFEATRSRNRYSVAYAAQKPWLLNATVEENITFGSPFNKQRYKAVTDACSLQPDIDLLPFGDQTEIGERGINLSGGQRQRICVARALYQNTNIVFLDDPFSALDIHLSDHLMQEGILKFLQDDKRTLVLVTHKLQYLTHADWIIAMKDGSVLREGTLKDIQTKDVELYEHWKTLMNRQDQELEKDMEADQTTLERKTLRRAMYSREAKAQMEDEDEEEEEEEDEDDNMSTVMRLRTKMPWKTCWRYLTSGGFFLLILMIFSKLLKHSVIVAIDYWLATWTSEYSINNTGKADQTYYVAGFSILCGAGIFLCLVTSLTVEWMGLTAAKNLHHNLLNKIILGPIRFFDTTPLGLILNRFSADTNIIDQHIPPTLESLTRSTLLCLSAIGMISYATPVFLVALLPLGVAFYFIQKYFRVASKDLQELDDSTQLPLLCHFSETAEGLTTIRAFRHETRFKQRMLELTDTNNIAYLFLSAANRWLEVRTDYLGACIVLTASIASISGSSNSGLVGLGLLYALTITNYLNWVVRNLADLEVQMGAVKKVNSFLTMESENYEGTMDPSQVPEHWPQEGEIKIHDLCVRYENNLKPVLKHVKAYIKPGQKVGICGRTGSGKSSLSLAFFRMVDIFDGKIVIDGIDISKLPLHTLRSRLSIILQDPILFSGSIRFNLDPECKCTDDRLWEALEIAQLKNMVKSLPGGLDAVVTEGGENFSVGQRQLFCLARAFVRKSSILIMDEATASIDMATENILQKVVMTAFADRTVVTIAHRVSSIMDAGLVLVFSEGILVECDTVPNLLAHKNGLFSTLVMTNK
Sulfonylurea receptors; K-ATP channels (UniProt Q14654+O60706+Q09428+Q15842), sequence (Q09428 whole entry): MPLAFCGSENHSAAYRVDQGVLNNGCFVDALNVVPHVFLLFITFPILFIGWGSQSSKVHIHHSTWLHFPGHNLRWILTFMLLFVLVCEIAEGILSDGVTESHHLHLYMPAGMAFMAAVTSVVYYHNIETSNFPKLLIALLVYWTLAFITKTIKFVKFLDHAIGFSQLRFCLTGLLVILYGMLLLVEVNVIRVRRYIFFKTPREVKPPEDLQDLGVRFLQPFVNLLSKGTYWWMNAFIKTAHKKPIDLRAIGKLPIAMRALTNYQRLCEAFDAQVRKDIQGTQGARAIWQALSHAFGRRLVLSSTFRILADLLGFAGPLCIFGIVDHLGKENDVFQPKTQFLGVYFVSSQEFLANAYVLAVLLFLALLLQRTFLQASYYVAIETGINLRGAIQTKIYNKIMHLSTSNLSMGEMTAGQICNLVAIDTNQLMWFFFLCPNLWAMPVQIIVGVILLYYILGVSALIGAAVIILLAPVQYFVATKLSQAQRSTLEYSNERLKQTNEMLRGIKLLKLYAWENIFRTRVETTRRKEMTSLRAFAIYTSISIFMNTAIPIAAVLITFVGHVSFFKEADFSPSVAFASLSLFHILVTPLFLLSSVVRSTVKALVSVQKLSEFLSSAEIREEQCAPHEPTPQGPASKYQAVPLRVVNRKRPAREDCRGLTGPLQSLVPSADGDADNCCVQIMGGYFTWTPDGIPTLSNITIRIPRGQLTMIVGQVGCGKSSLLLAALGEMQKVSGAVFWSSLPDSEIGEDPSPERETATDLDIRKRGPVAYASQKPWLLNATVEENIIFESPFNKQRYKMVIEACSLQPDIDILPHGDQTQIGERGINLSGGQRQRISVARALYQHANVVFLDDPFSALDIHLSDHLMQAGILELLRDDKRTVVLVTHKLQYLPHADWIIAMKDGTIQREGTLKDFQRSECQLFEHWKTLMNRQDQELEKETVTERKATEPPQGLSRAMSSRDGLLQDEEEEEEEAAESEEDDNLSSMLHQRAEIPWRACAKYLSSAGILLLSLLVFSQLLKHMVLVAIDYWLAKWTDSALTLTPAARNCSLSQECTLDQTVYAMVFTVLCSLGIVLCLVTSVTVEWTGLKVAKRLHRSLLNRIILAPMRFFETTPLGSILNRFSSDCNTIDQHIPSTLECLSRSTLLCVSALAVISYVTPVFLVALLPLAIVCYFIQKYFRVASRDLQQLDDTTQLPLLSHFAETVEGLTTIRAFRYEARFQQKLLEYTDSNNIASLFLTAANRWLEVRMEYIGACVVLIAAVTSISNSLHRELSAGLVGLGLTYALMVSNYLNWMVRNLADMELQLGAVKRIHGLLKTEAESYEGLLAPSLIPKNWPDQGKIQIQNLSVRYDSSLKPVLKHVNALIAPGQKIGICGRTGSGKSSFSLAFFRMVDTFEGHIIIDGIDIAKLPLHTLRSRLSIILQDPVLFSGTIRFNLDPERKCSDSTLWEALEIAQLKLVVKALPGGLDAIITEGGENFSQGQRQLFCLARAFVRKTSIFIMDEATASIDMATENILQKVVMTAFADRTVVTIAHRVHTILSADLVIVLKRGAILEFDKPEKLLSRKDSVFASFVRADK
Sulfonylurea receptors; K-ATP channels (UniProt Q14654+O60706+Q09428+Q15842), sequence (Q15842 whole entry): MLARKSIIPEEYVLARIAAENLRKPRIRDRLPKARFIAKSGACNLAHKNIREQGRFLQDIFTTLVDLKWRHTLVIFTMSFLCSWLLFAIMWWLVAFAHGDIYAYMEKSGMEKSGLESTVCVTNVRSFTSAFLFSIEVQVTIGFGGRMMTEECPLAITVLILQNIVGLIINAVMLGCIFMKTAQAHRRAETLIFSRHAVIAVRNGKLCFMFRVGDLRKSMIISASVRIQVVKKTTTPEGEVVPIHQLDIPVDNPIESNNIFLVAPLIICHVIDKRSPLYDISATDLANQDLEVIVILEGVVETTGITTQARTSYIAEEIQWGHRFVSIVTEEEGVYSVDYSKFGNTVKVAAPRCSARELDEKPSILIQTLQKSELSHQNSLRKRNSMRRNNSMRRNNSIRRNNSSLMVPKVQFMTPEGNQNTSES

| Structure (SMILES) | EC50 [1] [nM] | EC50 [2] [nM] | other results |
| --- | --- | --- | --- |
| CC(=O)C1=C(C)NC2=C(C1c1ccc(F)c(Br)c1)S(=O)(=O)CCC2 (stereo unspecified) | 214 | 794 | – |
| N#Cc1cccc(C2C3=C(CCCC3=O)NC3=C2C(=O)CCC3)c1 | – | 9770 | – |
| CCOC(=O)C1=C(C(F)(F)F)NC2=C(C1c1ccc(F)c(Br)c1)S(=O)(=O)CC2 (stereo unspecified) | > 10000 | – | – |
| Cc1ccc([C@H]2C3=C(CCCC3=O)NC3=C2S(=O)(=O)CC3)cc1Br | 182 | 110 | – |
| N#Cc1ccnc(C2C3=C(CCC3=O)NC3=C2S(=O)(=O)CC3)c1 (stereo unspecified) | > 10000 | – | – |
| O=C1CCCC2=C1[C@H](c1ccc(Cl)c(Cl)c1)C1=C(CCS1(=O)=O)N2 | 269 | 331 | – |
| N#Cc1cc([C@H]2C3=C(CCCC3=O)NC3=C2S(=O)(=O)CC3)ccc1F | 468 | – | – |
| O=S1(=O)CCCC2=C1C(c1ccc(F)c(Br)c1)C1=C(CCCS1(=O)=O)N2 | 3160 | 11700 | – |
| O=C1CCCC2=C1[C@H](c1ccc(F)c(-c3ccccc3)c1)C1=C(CCS1(=O)=O)N2 | 12000 | – | – |
| O=C1CCCC2=C1[C@H](c1ccc(F)c(C(F)(F)F)c1)C1=C(CCS1(=O)=O)N2 | 155 | 977 | – |
| O=C1CCC2=C1C(c1ccc([N+](=O)[O-])s1)C1=C(CCS1(=O)=O)N2 (stereo unspecified) | – | 479 | Log EC50 [6]: -6.82 |
| O=C1CCCC2=C1[C@H](c1ccc(F)c(-c3cccnc3)c1)C1=C(CCS1(=O)=O)N2 | > 10000 | – | – |
| O=C1CCCC2=C1[C@H](c1ccc(F)c(Cl)c1)C1=C(CCS1(=O)=O)N2 | 138 | 214 | – |
| O=C1CCCC2=C1C(c1ccc(F)c(Br)c1)C1=C(CCCS1(=O)=O)N2 (single isomer, unassigned; (+)) | 1200 | 6760 | – |
| O=C1CCCC2=C1[C@H](c1cc(Cl)c(Cl)cc1CO)C1=C(CCS1(=O)=O)N2 | 61700 | – | – |
| O=C1CCC2=C1[C@H](c1ccc(F)c(Br)c1)C1=C(CCS1(=O)=O)N2 | 575 | 339 | – |
| O=C1CCCC2=C1C(c1ccc(F)c(Br)c1)C1=C(CCCS1(=O)=O)N2 (stereo in doubt; 17(-)) | 38 | 363 | – |
| O=C1CCC2=C1[C@@H](c1ccc(F)c(Br)c1)C1=C(CCS1(=O)=O)N2 | 33.1 | 30.9 | – |
| CC1=C(C(=O)O)C(c2ccc(F)c(Br)c2)C2=C(CCS2(=O)=O)N1 (stereo unspecified) | 1820 | 8710 | – |

More lines, main results first:

| EC50 [1] [nM] | EC50 [2] [nM] | Structure (SMILES) | other results |
| --- | --- | --- | --- |
| 2240 | 11700 | O=C1CCC2=C1C(c1ccc(F)c(Br)c1)C1=C(CCCCS1(=O)=O)N2 (stereo unspecified) | – |
| 2570 | – | CSc1cc([C@H]2C3=C(CCCC3=O)NC3=C2S(=O)(=O)CC3)ccc1F | – |
| 282 | 537 | Cc1ccc([C@H]2C3=C(CCCC3=O)NC3=C2S(=O)(=O)CC3)cc1[N+](=O)[O-] | – |
| 214 | 2340 | O=C1CCCC2=C1[C@H](c1ccc3nonc3c1)C1=C(CCS1(=O)=O)N2 | – |
| 240 | 661 | O=C1CCC2=C1C(c1csc([N+](=O)[O-])c1)C1=C(CCS1(=O)=O)N2 (stereo unspecified) | – |
| 43.7 | – | O=C1CCCC2=C1[C@@H](c1ccc(F)c(Br)c1)C1=C(CCS1(=O)=O)N2 | Selectivity [3]: 5.5; EC50 [4]: 69.2 nM; EC50 [5]: 12.6 nM |
| 1510 | – | O=C1CCCC2=C1[C@H](c1cccc(Br)c1)C1=C(CCS1(=O)=O)N2 | – |
| 28.2 | 447 | O=C1CCCC2=C1[C@H](c1ccc(F)c(I)c1)C1=C(CCS1(=O)=O)N2 | – |
| 741 | – | O=C1CCC2=C1C(c1cc(Br)cs1)C1=C(CCS1(=O)=O)N2 (stereo unspecified) | – |
| > 10000 | – | N#Cc1cccc(C2C3=C(CCC3=O)NC3=C2S(=O)(=O)CC3)n1 (stereo unspecified) | – |
| 2400 | – | O=C1CCCC2=C1[C@H](c1ccc3nsnc3c1)C1=C(CCS1(=O)=O)N2 | – |
| 52.5 | 282 | O=C1CCC2=C1[C@@H](c1ccc(F)c(Br)c1)C1=C(CCCS1(=O)=O)N2 | – |
| 27.5 | – | CC1=C(C#N)C(c2ccc(F)c(Br)c2)C2=C(CCS2(=O)=O)N1 (stereo unspecified) | – |
| 107 | 977 | CC1(C)CCC2=C(C1=O)[C@@H](c1ccc(F)c(Br)c1)C1=C(CCS1(=O)=O)N2 | – |
| 501 | – | CCOC(=O)C1=C(C)NC2=C(C1c1ccc(F)c(Br)c1)S(=O)(=O)CC2 (stereo unspecified) | – |
